Source: ChEMBL document CHEMBL4373687, “Introducing nitrogen atoms to amidoalkylindoles: potent and selective cannabinoid type 2 receptor agonists with improved aqueous solubility” (Medchemcomm, 2019)

Tests used:
[1] = molecular target: T1, Cannabinoid receptor 2 (Homo sapiens, UniProt P34972); test: Agonist activity at human CB2-receptor expressed in CHO-K1 cells coexpressing G-alpha16 at 10 uM by Fluo-4-AM dye based calcium mobilization assay; format: functional, cell-based
Procedure, shortened: (§1)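 CHO-K1 cells stably co-expressing Gα16 and human CB1 or CB2, seeded 24 h. Loaded with 2 μM fluo-4 AM in HBSS (with sulfinpyrazone, pH 7.4) at 37 °C for 45 min. Compound added and calcium fluorescence recorded (ex 485/em 525 nm). CP55940 positive control, DMSO negative control. Compounds with >50% activation at 10 μM got eight-point curves in triplicate, sigmoidal fit for EC50.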

[2] = Kinetic aqueous solubility of compound in phosphate-buffer containing 1% DMSO ultrasonicated for 10 mins at pH 7.4 measured using 50-95% methanol in water as gradient for 23 mins by HPLC analysis; format: physicochemical
Procedure, shortened: (§2)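 Kinetic solubility: 10 mM DMSO stock diluted into 10 mM phosphate buffer pH 7.4 or 1.4 (final 1% DMSO), sonicated 10 min at room temperature, filtered 0.22 μm. Quantified by C18 HPLC against a standard curve. Gradient 50–95% methanol/water with trifluoroacetic acid over 23 min at 1.0 mL/min. n = 3.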

[3] = molecular target: T1, Cannabinoid receptor 2; test: Antagonist activity at human CB2-receptor expressed in CHO-K1 cells coexpressing G-alpha16 pre-incubated for 10 mins and later treated with 100 nM CB-receptor agonist, CP55940 by Fluo-4-AM dye based calcium mobilization assay; format: functional, cell-based; conditions: cho-k1
Procedure, shortened: (§3)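 CHO-K1 cells stably co-expressing Gα16 and human CB1 or CB2, loaded with 2 μM fluo-4 AM in HBSS pH 7.4 at 37 °C for 45 min. Pre-incubated with compound for 10 min at room temperature, then CP55940 added at 100 nM. Peak calcium read over 60 s (ex 485/em 525 nm). Rimonabant positive control. Actives got eight-point curves in triplicate, sigmoidal fit for IC50.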

[4] = molecular target: T2, Cannabinoid receptor 1 (Homo sapiens, UniProt P21554); test: Antagonist activity at human CB1-receptor expressed in CHO-K1 cells coexpressing G-alpha16 at 10 uM pre-incubated for 10 mins and later treated with 100 nM CB-receptor agonist, CP55940 by Fluo-4-AM dye based calcium mobilization assay; format: cell-based; procedure, shortened: as §3
[5] = molecular target: T1, Cannabinoid receptor 2; test: Antagonist activity at human CB2-receptor expressed in CHO-K1 cells coexpressing G-alpha16 at 10 uM pre-incubated for 10 mins and later treated with 100 nM CB-receptor agonist, CP55940 by Fluo-4-AM dye based calcium mobilization assay; format: functional, cell-based; procedure, shortened: as §3
[6] = molecular target: T1, Cannabinoid receptor 2; test: Agonist activity at human CB2-receptor expressed in CHO-K1 cells coexpressing G-alpha16 by Fluo-4-AM dye based calcium mobilization assay; format: functional, cell-based; conditions: read-out: EC50
[7] = Kinetic aqueous solubility of compound in phosphate-buffer containing 1% DMSO ultrasonicated for 10 mins at pH 1.4 measured using 50-95% methanol in water as gradient for 23 mins by HPLC analysis; format: physicochemical; conditions: pH 1.4, 10 min; procedure, shortened: as §2
[8] = molecular target: T2, Cannabinoid receptor 1; test: Antagonist activity at human CB1-receptor expressed in CHO-K1 cells coexpressing G-alpha16 pre-incubated for 10 mins and later treated with 100 nM CB-receptor agonist, CP55940 by Fluo-4-AM dye based calcium mobilization assay; format: cell-based; procedure, shortened: as §3
[9] = molecular target: T2, Cannabinoid receptor 1; test: Agonist activity at human CB1-receptor expressed in CHO-K1 cells coexpressing G-alpha16 at 10 uM by Fluo-4-AM dye based calcium mobilization assay; format: cell-based; conditions: cho-k1, 10 µM; procedure, shortened: as §1
[10] = molecular target: T2, Cannabinoid receptor 1; test: Agonist activity at human CB1-receptor expressed in CHO-K1 cells coexpressing G-alpha16 by Fluo-4-AM dye based calcium mobilization assay; format: cell-based; conditions: read-out: EC50
[11] = molecular target: T1, Cannabinoid receptor 2; test: Agonist activity at human CB2-receptor expressed in CHO-K1 cells coexpressing G-alpha16 assessed as maximum efficacy by Fluo-4-AM dye based calcium mobilization assay relative to CP55940; format: functional, cell-based; procedure, shortened: as §1
[12] = Kinetic aqueous solubility of compound in phosphate-buffer containing 1% DMSO ultrasonicated for 10 mins at pH 1.4 by HPLC analysis; format: physicochemical; conditions: pH 1.4, 10 min
Procedure, shortened: (§4)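 Kinetic solubility: 10 mM DMSO stock diluted into 10 mM phosphate buffer at pH 7.4 or 1.4 (final 1% DMSO). Sonicated 10 min at room temperature and filtered through a 0.22 μm PTFE filter. Concentration determined by reversed-phase C18 HPLC (275/290 nm) against a standard curve. n = 3.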

[13] = Kinetic aqueous solubility of compound in phosphate-buffer containing 1% DMSO ultrasonicated for 10 mins at pH 7.4 by HPLC analysis; format: physicochemical; conditions: pH 7.4, 10 min; procedure, shortened: as §4
[14] = molecular target: T2, Cannabinoid receptor 1; test: Agonist activity at human CB1-receptor expressed in CHO-K1 cells coexpressing G-alpha16 assessed as maximum efficacy by Fluo-4-AM dye based calcium mobilization assay relative to CP55940; format: cell-based; procedure, shortened: as §1
[15] = Kinetic aqueous solubility of compound in phosphate-buffer containing 1% DMSO ultrasonicated for 10 mins at pH 7.4 measured using 60-95% methanol in water as gradient for 19 mins by HPLC analysis; format: physicochemical; conditions: pH 7.4, 10 min
Procedure, shortened: (§5)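 Kinetic solubility: 10 mM DMSO stock diluted into 10 mM phosphate buffer pH 7.4 or 1.4 (final 1% DMSO), sonicated 10 min at room temperature, filtered 0.22 μm. Quantified by C18 HPLC against a standard curve. Gradient 60–95% methanol/water with trifluoroacetic acid over 19 min at 1.0 mL/min. n = 3.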

[16] = Kinetic aqueous solubility of compound in phosphate-buffer containing 1% DMSO ultrasonicated for 10 mins at pH 1.4 measured using 60-95% methanol in water as gradient for 19 mins by HPLC analysis; format: physicochemical; conditions: pH 1.4, 10 min; procedure, shortened: as §5

T1 sequence (P34972 whole entry): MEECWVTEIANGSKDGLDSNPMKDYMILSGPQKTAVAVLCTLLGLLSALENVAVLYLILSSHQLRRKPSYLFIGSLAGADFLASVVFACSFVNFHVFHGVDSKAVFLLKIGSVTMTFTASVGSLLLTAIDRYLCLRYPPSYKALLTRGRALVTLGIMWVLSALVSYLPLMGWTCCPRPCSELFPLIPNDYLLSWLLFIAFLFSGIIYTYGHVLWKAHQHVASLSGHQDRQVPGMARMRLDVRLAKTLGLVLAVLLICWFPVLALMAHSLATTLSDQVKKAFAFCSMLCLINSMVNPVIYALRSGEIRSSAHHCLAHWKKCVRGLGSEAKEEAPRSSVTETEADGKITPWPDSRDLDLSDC
T2 sequence (P21554 whole entry): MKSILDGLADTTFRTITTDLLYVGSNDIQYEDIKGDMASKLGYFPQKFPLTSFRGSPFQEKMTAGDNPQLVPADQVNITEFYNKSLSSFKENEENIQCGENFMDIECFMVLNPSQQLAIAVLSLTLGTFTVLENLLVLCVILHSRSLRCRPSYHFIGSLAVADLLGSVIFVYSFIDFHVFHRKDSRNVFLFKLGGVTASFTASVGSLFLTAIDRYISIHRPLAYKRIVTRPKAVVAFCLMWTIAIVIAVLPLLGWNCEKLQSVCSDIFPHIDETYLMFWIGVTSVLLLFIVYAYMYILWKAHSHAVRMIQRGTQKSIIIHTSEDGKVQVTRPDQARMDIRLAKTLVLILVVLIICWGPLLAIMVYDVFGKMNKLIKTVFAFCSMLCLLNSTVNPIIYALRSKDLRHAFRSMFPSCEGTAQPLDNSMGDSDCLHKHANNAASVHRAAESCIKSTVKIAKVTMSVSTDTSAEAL

Row | SMILES | Activity [1] | IC50 [3] | inhibition at 10 µM [4] | inhibition [5] | EC50 [6] | IC50 [8] | Activity [9] | EC50 [10] | Emax [11] | further results
1 | O=C(NC12CC3CC(CC(C3)C1)C2)c1cn(CCN2CCOCC2)c2ncccc12 | > 50% | Not Active | < 50% | < 50% | 48 nM | Not Active | < 50% | > 10 µM | 25.7% | Kinetic_solubility [2]: 69.43 uM/L; log(Kinetic_solubility) [2]: -4.15; Kinetic_solubility [7]: 86.6 uM/L; log(Kinetic_solubility) [7]: -4.06
2 | O=C(NC12CC3CC(CC(C3)C1)C2)c1nc2ccccc2n1CCCCCO | > 50% | Not Active | < 50% | < 50% | 67 nM | Not Active | < 50% | > 10 µM | 64% | Kinetic_solubility [12]: 96 uM/L; log(Kinetic_solubility) [12]: -4.02; Kinetic_solubility [13]: 32.88 uM/L; log(Kinetic_solubility) [13]: -4.48
3 | O=C(NC12CC3CC(CC(C3)C1)C2)c1n[nH]c2ccccc12 | > 50% | Not Active | < 50% | < 50% | 86 nM | Not Active | > 50% | 17.1 µM | 73.9% | Emax [14]: 67.3%; Kinetic_solubility [15]: < 10 uM/L; log(Kinetic_solubility) [15]: < -5; Kinetic_solubility [16]: < 10 uM/L; log(Kinetic_solubility) [16]: < -5
